“Also recorded” adds a separate entry of the source.
Experiments:
eNOS [1] = test: eNOS oxygenase activity, L-[3H]citrulline formation; type: biochemical, human; settings: 50 nM eNOS, 1 μM calmodulin, 0.5 mM Ca2+, 10 μM L-arginine, 37 °C, 5 min, varied peptide concentrations
Method in brief: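 Steady-state reaction in 25 mM Tris pH 7.5, 100 mM NaCl, 0.1 mM EGTA, 0.1 mM EDTA, 100 μM β-NADPH, 100 μM H4B and 1 μCi L-[3H]arginine tracer. Read-out was L-[3H]citrulline formed. Activity was normalized as percent of the rate without peptide. Mean ± standard deviation of triplicate experiments.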

CaM mutant B1234Q = test: Gel mobility-shift assay of peptide binding to CaM mutant B1234Q; parameters: species or system human; settings: CaM:peptide ratio 1:10, 100 μM Ca2+
Method in brief: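 Calmodulin mutant with Glu→Gln at all four Ca2+ sites ([…]), expressed in E. coli BL21(DE3) and purified by heat treatment at 70°C, ammonium sulfate fractionation and gel filtration. Test peptide and mutant were incubated at a 1:10 CaM:peptide ratio for 1 h in 20 mM Tris pH 7.5 with 100 μM Ca2+. Samples ran on 18% nondenaturing, non-reducing PAGE with 100 μM free Ca2+ in gel buffers, then Coomassie staining.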

CaM = test: Intrinsic tryptophan fluorescence of peptides with CaM; type: binding, human; settings: 100 μM Ca2+; 5 μM peptide + 5 μM CaM, 20 mM Tris pH 7.5, excitation 290 nm
Method in brief: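 Test peptides carry tryptophan. Each peptide (5 μM) was measured with or without 5 μM E. coli-expressed wild-type CaM in 20 mM Tris pH 7.5 containing 100 μM Ca2+, with 1 mM EGTA in place of Ca2+ as the low-Ca2+ condition. Intrinsic fluorescence was excited at 290 nm and emission scanned from 300 to 450 nm, 2-nm slits. Intensity and emission peak position were compared.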

eNOS [2] = test: Cytochrome c reductase activity of eNOS; type: biochemical, human; settings: 10 μM peptide, with CaM
Method in brief: (§1)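 Purified eNOS in Tris-HCl pH 7.5 with NaCl, 10% glycerol, NADPH and enzyme at 37 °C, with or without each peptide, and with or without CaM plus 100 μM CaCl2. Cytochrome c reduction used cytochrome c as electron acceptor. Ferricyanide reduction used the same mixture with ferricyanide in place of cytochrome c.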

eNOS [3] = test: Ferricyanide reduction by eNOS; type: biochemical, human; settings: 10 μM peptide, with CaM
Method in brief: as §1

Substance | Effect on eNOS oxygenase activity (L-citrulline formation), in words (eNOS [1]) | Binding to B1234Q (disappearance of free B1234Q band) (CaM mutant B1234Q) | further results
PKFPRVKNWEVGSITYDTLS [Peptide E0] | did not interfere with eNOS catalytic activity |  | 
RRPKRREIPL^1KVLV^5KAV^8LFACML^14M [Peptide M2] |  | able to bind B1234Q; also recorded: binds B1234Q with the highest affinity | 
TKQA^1WRNA^5PRC^8IG^10RIQW^14SNL [Peptide M1] |  | able to bind B1234Q | Increase in tryptophan fluorescence intensity induced by CaM (CaM): 2 fold
VTSRIRTQSF^1SLQERQL^8RGAVPW^14 [Peptide E5] | did not interfere with eNOS catalytic activity |  | 
YNSSPRPEQHKSY^1KIRF^5NSI^8SCSDPL^14 [Peptide E3] | weak inhibition on citrulline formation |  | Inhibition of cytochrome c reduction (eNOS [2]): no effect on electron transfer within reductase domain; Inhibition of ferricyanide reduction (eNOS [3]): no effect on electron transfer within reductase domain

Source: PMC2702655 (Archives of biochemistry and biophysics, 2009)
